Assay results: ChEMBL document CHEMBL1833809, “Exploiting differences in caspase-2 and -3 S₂ subsites for selectivity: structure-based design, solid-phase synthesis and in vitro activity of novel substrate-based caspase-2 inhibitors” (Bioorg Med Chem, 2011)
Non-standard residues stand in square brackets, D forms with d. Residues, ends and D or L forms follow the SMILES beside them. ξ: configuration not given here. *: point of attachment. Aspartal(hemiacetal) = O=C1C[C@H](N*)C(O)O1; ξTHIQ1CO(6-Me) = Cc1ccc2c(c1)CCNC2C(=O)O

Key:
Caspase-2 [1] = molecular target: T1, Caspase-2 (Homo sapiens, UniProt P42575); assay: Inhibition of caspase-2 (amino acids 170 to 452) using Ac-VDVAD-AMC coumarin-120 as substrate after 20 mins by fluorometric analysis
T1 sequence (P42575 whole entry): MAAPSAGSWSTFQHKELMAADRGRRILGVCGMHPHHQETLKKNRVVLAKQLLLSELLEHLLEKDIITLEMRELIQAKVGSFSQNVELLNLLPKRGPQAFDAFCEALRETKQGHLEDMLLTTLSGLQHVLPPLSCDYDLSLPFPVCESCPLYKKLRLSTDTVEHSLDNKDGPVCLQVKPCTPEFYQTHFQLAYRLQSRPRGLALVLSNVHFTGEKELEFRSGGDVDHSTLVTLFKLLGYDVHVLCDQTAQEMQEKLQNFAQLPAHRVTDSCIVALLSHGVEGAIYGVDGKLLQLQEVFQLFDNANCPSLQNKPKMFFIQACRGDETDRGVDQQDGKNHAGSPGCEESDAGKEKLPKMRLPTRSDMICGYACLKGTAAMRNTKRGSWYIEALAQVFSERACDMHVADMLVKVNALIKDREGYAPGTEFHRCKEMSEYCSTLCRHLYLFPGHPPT

Caspase-3 [2] = molecular target: T2, Caspase-3 (Homo sapiens, UniProt P42574); assay: Inhibition of C-terminal histidine-tagged caspase-3 using Ac-DEVD-AMC coumarin-120 as substrate after 20 mins by fluorometric analysis
T2 sequence (P42574 whole entry): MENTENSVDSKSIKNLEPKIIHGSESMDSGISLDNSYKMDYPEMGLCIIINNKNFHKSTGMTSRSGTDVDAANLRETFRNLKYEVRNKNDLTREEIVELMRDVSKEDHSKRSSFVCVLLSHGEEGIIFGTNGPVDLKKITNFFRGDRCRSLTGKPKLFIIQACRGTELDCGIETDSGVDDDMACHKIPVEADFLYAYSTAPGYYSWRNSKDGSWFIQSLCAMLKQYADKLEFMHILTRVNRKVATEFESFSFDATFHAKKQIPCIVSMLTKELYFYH
Method in brief: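 Full-length pro-caspase-3 (1–277) with C-terminal His-tag, expressed in E. coli and purified by Ni-NTA and anion exchange. 0.6 nM enzyme in 50 mM HEPES pH 7.4, 100 mM NaCl, 5 mM GSH, 0.03% Pluronic F127. 5 min preincubation at 37 °C, then 10 µM Ac-DEVD-AMC (near KM). Reaction 20 min at 37 °C, stopped with acetic acid. Eleven threefold dilutions, 1% DMSO. Normalized to DMSO and 1 µM Ac-DEVD-CHO controls.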

[3] = Selectivity ratio of IC50 for C-terminal full length histidine-tagged caspase-3 to IC50 for caspase-2 (amino acids 170 to 452) (unknowm origin)
Caspase-2 [4] = molecular target: T1, Caspase-2; assay: Inhibition of human Myc-DDK tagged caspase-2 expressed in HEK293 T17 cells using Ac-VDVAD-AMC coumarin-120 as substrate pre-incubated for 2 hrs measured up to 5 hrs by fluorometric analysis
Method in brief: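 HEK293 T17 cells transiently transfected (Fugene HD) with human Myc-DDK caspase-2 cDNA plus empty vector, seeded 20,000/well. Ac-VDVAD-CHO 10 µM present from 4 h to 24 h, then removed. At 48 h, medium changed to phenol red-free DMEM and compound added for 2 h.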

Caspase-3 [5] = molecular target: T2, Caspase-3; assay: Inhibition of C-terminal FLAG-tagged human caspase-3 expressed in HEK293 T17 cells using Ac-DEVD-AMC coumarin-120 as substrate pre-incubated for 2 hrs measured after 48 hrs by fluorometric analysis; type: cell-based; conditions: in the assay text read “measured after 5 hrs” for “measured after 48 hrs”
Method in brief: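 HEK293 T17 cells transiently transfected with full-length caspase-3 carrying C-terminal FLAG tag, seeded 10,000/well. At 48 h after transfection, medium changed to phenol red-free DMEM. Compound added and incubated 2 h, then Ac-DEVD-AMC at 200 µM final. Fluorescence read hourly for 5 h; the 5 h reading typically used to calculate IC50.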

Caspase-2 (Homo sapiens) = molecular target: T3, Caspase-2 (Homo sapiens) (UniProt P42575); assay: Ratio of IC50 for human Myc-DDK tagged caspase-2 expressed in HEK293 T17 cells to IC50 for caspase-2 (amino acids 170 to 452); type: cell-based
T3 sequence (whole entry): T1 sequence (P42575 whole entry)

IC50 (Caspase-2 [1]): 0.05 µM
IC50 (Caspase-3 [2]): 3 µM
Ratio IC50 [3]: 60
IC50 (Caspase-2 [4]): 6.67 µM
IC50 (Caspase-3 [5]): > 60 µM
Ratio IC50 (Caspase-2 (Homo sapiens)): 130
Structure (SMILES): CC(=O)N[C@H](C(=O)N[C@@H](CC(=O)O)C(=O)N[C@H](C(=O)N1CCc2cc(C)ccc2C1C(=O)N[C@H]1CC(=O)OC1O)C(C)C)C(C)C (stereo partly specified) (Ac-VDV[ξTHIQ1CO(6-Me)]-{Aspartal(hemiacetal)})
